Experimental data as given in ChEMBL document CHEMBL3611989, “Discovery and characterization of aryl isonitriles as a new class of compounds versus methicillin- and vancomycin-resistant Staphylococcus aureus” (Eur J Med Chem, 2015).
Values after ≈ are worked out from the molar mass of the structure shown.

Key:
Staphylococcus aureus [1] = test: Antimicrobial activity against methicillin-sensitive Staphylococcus aureus NRS72 assessed as reduction in bacterial growth incubated for 18 to 20 hrs at 37 degC by broth microdilution method; type: functional
How it was run: (§1)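 Modified CLSI broth microdilution. Bacterial suspension of about 1 × 10^5 CFU/mL in tryptic soy broth. Each agent was added in triplicate to the first row and serially diluted down the plate. Plates were incubated at 37 °C for 18-20 h. MIC was read as the lowest concentration with no visible growth.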

Staphylococcus aureus [2] = test: Antimicrobial activity against methicillin-resistant Staphylococcus aureus USA100 assessed as reduction in bacterial growth incubated for 18 to 20 hrs at 37 degC by broth microdilution method; type: functional; how it was run: as §1
Staphylococcus aureus [3] = test: Antimicrobial activity against methicillin-resistant Staphylococcus aureus USA200 assessed as reduction in bacterial growth incubated for 18 to 20 hrs at 37 degC by broth microdilution method; type: functional; how it was run: as §1
Staphylococcus aureus [4] = test: Antimicrobial activity against methicillin-resistant Staphylococcus aureus USA300 assessed as reduction in bacterial growth incubated for 18 to 20 hrs at 37 degC by broth microdilution method; type: functional; how it was run: as §1
Staphylococcus aureus [5] = test: Antimicrobial activity against methicillin-resistant Staphylococcus aureus USA500 assessed as reduction in bacterial growth incubated for 18 to 20 hrs at 37 degC by broth microdilution method; type: functional; how it was run: as §1
Staphylococcus aureus [6] = test: Antimicrobial activity against methicillin-resistant Staphylococcus aureus USA700 assessed as reduction in bacterial growth incubated for 18 to 20 hrs at 37 degC by broth microdilution method; type: functional; how it was run: as §1
Staphylococcus aureus [7] = test: Antimicrobial activity against methicillin-resistant Staphylococcus aureus NRS119 assessed as reduction in bacterial growth incubated for 18 to 20 hrs at 37 degC by broth microdilution method; type: functional; how it was run: as §1
Staphylococcus aureus [8] = test: Antimicrobial activity against vancomycin-intermediate-resistant Staphylococcus aureus NRS1 assessed as reduction in bacterial growth incubated for 18 to 20 hrs at 37 degC by broth microdilution method; type: functional; how it was run: as §1
Staphylococcus aureus [9] = test: Antimicrobial activity against vancomycin-resistant Staphylococcus aureus VRS2 assessed as reduction in bacterial growth incubated for 18 to 20 hrs at 37 degC by broth microdilution method; type: functional; how it was run: as §1
J774 [10] = test: Cytotoxicity against mouse J774 cells assessed as reduction in cell viability at 32 uM incubated for 2 hrs by MTS assay; type: cell-based; settings: j774, 2 h
How it was run: (§2)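 Murine J774 macrophages grown in DMEM with 10% FBS at 37 °C, 5% CO2. Compounds were tested in triplicate at 16, 32, 64 and 128 μM for 2 h, with DMSO-matched vehicle controls. MTS reagent was then added and absorbance read at OD490. Viability is given as percent of DMSO-treated cells (mean of triplicate ± standard deviation), compared by paired t-test (P < 0.05).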

J774 [11] = test: Cytotoxicity against mouse J774 cells assessed as reduction in cell viability at 64 uM incubated for 2 hrs by MTS assay; type: cell-based; settings: j774, 2 h; how it was run: as §2
J774 [12] = type: cell-based; settings: mouse, j774, 2 h, 128 µM

For `[C-]#[N+]c1ccccc1CP(=O)(OCC)OCC`, the MIC (Staphylococcus aureus [1]) was > 128 µM, the MIC (Staphylococcus aureus [2]) was > 128 µM and the MIC (Staphylococcus aureus [3]) was 128 µM (≈ 32.4 µg/mL). For the same molecule, the MIC (Staphylococcus aureus [4]) was > 128 µM, the MIC (Staphylococcus aureus [5]) was > 128 µM and the MIC (Staphylococcus aureus [6]) was > 128 µM. The MIC (Staphylococcus aureus [7]) was > 128 µM, the MIC (Staphylococcus aureus [8]) was 128 µM (≈ 32.4 µg/mL) and the MIC (Staphylococcus aureus [9]) was > 128 µM.
`[C-]#[N+]c1ccccc1/C=C(\C)c1ccccc1` was tested, and the MIC (Staphylococcus aureus [1]) was 8 µM (≈ 1.75 µg/mL), the MIC (Staphylococcus aureus [2]) was 8 µM (≈ 1.75 µg/mL) and the MIC (Staphylococcus aureus [3]) was 64 µM (≈ 14 µg/mL). The MIC (Staphylococcus aureus [4]) was > 128 µM, the MIC (Staphylococcus aureus [5]) was > 128 µM and the MIC (Staphylococcus aureus [6]) was 16 µM (≈ 3.51 µg/mL). The MIC (Staphylococcus aureus [7]) was > 128 µM, the MIC (Staphylococcus aureus [8]) was 4 µM (≈ 0.877 µg/mL) and the MIC (Staphylococcus aureus [9]) was > 128 µM.
With `[C-]#[N+]c1ccccc1/C=C(\CCC)c1ccccc1` the MIC (Staphylococcus aureus [1]) was 16 µM (≈ 3.96 µg/mL), the MIC (Staphylococcus aureus [2]) was 16 µM (≈ 3.96 µg/mL) and the MIC (Staphylococcus aureus [3]) was 16 µM (≈ 3.96 µg/mL). For the same molecule, the MIC (Staphylococcus aureus [4]) was 32 µM (≈ 7.91 µg/mL), the MIC (Staphylococcus aureus [5]) was 16 µM (≈ 3.96 µg/mL) and the MIC (Staphylococcus aureus [6]) was 16 µM (≈ 3.96 µg/mL). For the same molecule, the MIC (Staphylococcus aureus [7]) was 32 µM (≈ 7.91 µg/mL), the MIC (Staphylococcus aureus [8]) was 8 µM (≈ 1.98 µg/mL) and the MIC (Staphylococcus aureus [9]) was 32 µM (≈ 7.91 µg/mL).
Work on `[C-]#[N+]c1ccccc1/C=C(\CCCC)c1ccccc1` yielded an MIC (Staphylococcus aureus [1]) of 32 µM (≈ 8.36 µg/mL), an MIC (Staphylococcus aureus [2]) of 32 µM (≈ 8.36 µg/mL) and an MIC (Staphylococcus aureus [3]) of 32 µM (≈ 8.36 µg/mL). For the same molecule, the MIC (Staphylococcus aureus [4]) was > 128 µM, the MIC (Staphylococcus aureus [5]) was 32 µM (≈ 8.36 µg/mL) and the MIC (Staphylococcus aureus [6]) was 16 µM (≈ 4.18 µg/mL). For the same molecule, the MIC (Staphylococcus aureus [7]) was > 128 µM, the MIC (Staphylococcus aureus [8]) was 16 µM (≈ 4.18 µg/mL) and the MIC (Staphylococcus aureus [9]) was 64 µM (≈ 16.7 µg/mL).
With `[C-]#[N+]c1ccccc1C=C(c1ccccc1)c1ccccc1` the MIC (Staphylococcus aureus [1]) was 8 µM (≈ 2.25 µg/mL), the MIC (Staphylococcus aureus [2]) was 8 µM (≈ 2.25 µg/mL) and the MIC (Staphylococcus aureus [3]) was 8 µM (≈ 2.25 µg/mL). The MIC (Staphylococcus aureus [4]) was 16 µM (≈ 4.5 µg/mL), the MIC (Staphylococcus aureus [5]) was 8 µM (≈ 2.25 µg/mL) and the MIC (Staphylococcus aureus [6]) was 4 µM (≈ 1.13 µg/mL). It also gave an MIC (Staphylococcus aureus [7]) of 16 µM (≈ 4.5 µg/mL), an MIC (Staphylococcus aureus [8]) of 4 µM (≈ 1.13 µg/mL) and an MIC (Staphylococcus aureus [9]) of 16 µM (≈ 4.5 µg/mL).
`[C-]#[N+]c1ccccc1/C=C(\CC)c1ccc(F)cc1` was tested, and the MIC (Staphylococcus aureus [1]) was 8 µM (≈ 2.01 µg/mL), the MIC (Staphylococcus aureus [2]) was 16 µM (≈ 4.02 µg/mL) and the MIC (Staphylococcus aureus [3]) was 16 µM (≈ 4.02 µg/mL). The MIC (Staphylococcus aureus [4]) was 32 µM (≈ 8.04 µg/mL), the MIC (Staphylococcus aureus [5]) was 16 µM (≈ 4.02 µg/mL) and the MIC (Staphylococcus aureus [6]) was 8 µM (≈ 2.01 µg/mL). The MIC (Staphylococcus aureus [7]) was 64 µM (≈ 16.1 µg/mL), the MIC (Staphylococcus aureus [8]) was 8 µM (≈ 2.01 µg/mL) and the MIC (Staphylococcus aureus [9]) was 32 µM (≈ 8.04 µg/mL).
`[C-]#[N+]c1ccccc1/C=C(\CC)c1ccc(OC)cc1` was tested, and the MIC (Staphylococcus aureus [4]) was 16 µM (≈ 4.21 µg/mL), the MIC (Staphylococcus aureus [6]) was 4 µM (≈ 1.05 µg/mL) and the MIC (Staphylococcus aureus [7]) was > 128 µM. The MIC (Staphylococcus aureus [8]) was 4 µM (≈ 1.05 µg/mL), the MIC (Staphylococcus aureus [9]) was 8 µM (≈ 2.11 µg/mL) and the Activity (J774 [10]) was “Non-toxic”. For the same molecule, the Activity (J774 [11]) was “Toxic” and the Activity (J774 [12]) was “Toxic”.
For `[C-]#[N+]c1ccccc1/C=C(\CC)c1cccc(C(F)(F)F)c1`, the MIC (Staphylococcus aureus [1]) was 4 µM (≈ 1.21 µg/mL), the MIC (Staphylococcus aureus [2]) was 4 µM (≈ 1.21 µg/mL) and the MIC (Staphylococcus aureus [4]) was > 128 µM. The MIC (Staphylococcus aureus [6]) was 2 µM (≈ 0.603 µg/mL), the MIC (Staphylococcus aureus [8]) was 2 µM (≈ 0.603 µg/mL) and the MIC (Staphylococcus aureus [9]) was 8 µM (≈ 2.41 µg/mL). For the same molecule, the Activity (J774 [10]) was “Non-toxic”, the Activity (J774 [11]) was “Toxic” and the Activity (J774 [12]) was “Toxic”.
For `[C-]#[N+]c1ccccc1/C=C/c1cccc(F)c1`, the MIC (Staphylococcus aureus [1]) was 8 µM (≈ 1.79 µg/mL), the MIC (Staphylococcus aureus [2]) was 16 µM (≈ 3.57 µg/mL) and the MIC (Staphylococcus aureus [3]) was 16 µM (≈ 3.57 µg/mL). The MIC (Staphylococcus aureus [4]) was 32 µM (≈ 7.14 µg/mL), the MIC (Staphylococcus aureus [5]) was 128 µM (≈ 28.6 µg/mL) and the MIC (Staphylococcus aureus [6]) was 16 µM (≈ 3.57 µg/mL). The MIC (Staphylococcus aureus [7]) was 128 µM (≈ 28.6 µg/mL), the MIC (Staphylococcus aureus [8]) was 8 µM (≈ 1.79 µg/mL) and the MIC (Staphylococcus aureus [9]) was 128 µM (≈ 28.6 µg/mL). The Activity (J774 [10]) was “Non-toxic”, the Activity (J774 [11]) was “Toxic” and the Activity (J774 [12]) was “Toxic”.
`[C-]#[N+]c1ccccc1/C=C/c1ccc(C(F)(F)F)cc1` showed an MIC (Staphylococcus aureus [1]) of 4 µM (≈ 1.09 µg/mL), an MIC (Staphylococcus aureus [2]) of 4 µM (≈ 1.09 µg/mL) and an MIC (Staphylococcus aureus [3]) of 2 µM (≈ 0.547 µg/mL). The MIC (Staphylococcus aureus [4]) was 8 µM (≈ 2.19 µg/mL), the MIC (Staphylococcus aureus [5]) was 16 µM (≈ 4.37 µg/mL) and the MIC (Staphylococcus aureus [6]) was 2 µM (≈ 0.547 µg/mL). For the same molecule, the MIC (Staphylococcus aureus [7]) was 16 µM (≈ 4.37 µg/mL), the MIC (Staphylococcus aureus [8]) was 2 µM (≈ 0.547 µg/mL) and the MIC (Staphylococcus aureus [9]) was 16 µM (≈ 4.37 µg/mL). For the same molecule, the Activity (J774 [10]) was “Non-toxic”, the Activity (J774 [11]) was “Non-toxic” and the Activity (J774 [12]) was “Toxic”.
In the case of `[C-]#[N+]c1ccccc1/C=C/c1cccc(C(F)(F)F)c1`, the MIC (Staphylococcus aureus [1]) is reported as 2 µM (≈ 0.547 µg/mL), the MIC (Staphylococcus aureus [2]) is reported as 4 µM (≈ 1.09 µg/mL) and the MIC (Staphylococcus aureus [3]) is reported as 4 µM (≈ 1.09 µg/mL). It also gave an MIC (Staphylococcus aureus [6]) of 4 µM (≈ 1.09 µg/mL), an MIC (Staphylococcus aureus [8]) of 2 µM (≈ 0.547 µg/mL) and an MIC (Staphylococcus aureus [9]) of 8 µM (≈ 2.19 µg/mL). The Activity (J774 [10]) was “Non-toxic”, the Activity (J774 [11]) was “Non-toxic” and the Activity (J774 [12]) was “Toxic”.
